Measurements reported in ChEMBL document CHEMBL2417474, “Synthesis, antiproliferative and anti-inflammatory activities of some novel 6-aryl-2-(p-(methanesulfonyl)phenyl)-4,5-dihydropyridazi-3(2H)-ones” (Eur J Med Chem, 2013).

What was measured:
Format in all cases: functional
[1] = tested on: LOX IMVI; assay: Growth inhibition of human LOXIMVI cells assessed as cell growth at 10 uM after 48 hrs by sulforhodamine B assay; settings: read-out: Activity
[2] = tested on: TK-10; assay: Growth inhibition of human TK10 cells assessed as cell growth at 10 uM after 48 hrs by sulforhodamine B assay; settings: TK-10, 48 h, read-out: Activity
Outline: (§1)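 Single-dose NCI screen. Tumor lines were cultured in medium with 5% fetal calf serum and 2 mM L-glutamine, preincubated 24 h, then given compound in DMSO. After 48 h continuous exposure, cell growth was estimated by sulforhodamine B protein assay.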

[3] = tested on: Rattus norvegicus; assay: Antiinflammatory activity in Wistar rat assessed as inhibition of carrageenan-induced paw edema at 0.05 mmol/kg, po administered 30 mins prior challenge measured after 3 hrs
Outline: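 Wistar rats of either sex, 150–175 g, fasted 16 h, 6 per group. Dosed orally at 0.05 mmol/kg, suspended in 1% CMC in water (10 ml/kg). 30 min later, 0.1 ml of 1% carrageenan in saline injected subplantar into the left hind paw. Paw volume read by plethysmometer at 0, 3 and 5 h. % inhibition = (1 − Vt/Vc) × 100 against the vehicle group.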

[4] = tested on: SR; assay: Growth inhibition of human SR cells assessed as cell growth at 10 uM after 48 hrs by sulforhodamine B assay; settings: read-out: Activity; outline: as §1
[5] = tested on: HOP-92; assay: Growth inhibition of human HOP92 cells assessed as cell growth at 10 uM after 48 hrs by sulforhodamine B assay; settings: HOP-92, 48 h, read-out: Activity
[6] = tested on: SW-620; assay: Growth inhibition of human SW620 cells after 48 hrs by sulforhodamine B assay; settings: SW-620, 48 h
Outline: (§2)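 NCI 60-line panel. Cells were grown in medium with 5% fetal calf serum and 2 mM L-glutamine and preincubated 24 h in plates. Compound in DMSO was added at 10^-4 to 10^-8 M (five 10-fold levels), with continuous exposure for 48 h. Growth was read by SRB protein staining. GI50 is the concentration giving 50% reduction in net protein increase versus control cells.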

[7] = tested on: SF-295; assay: Growth inhibition of human SF295 cells after 48 hrs by sulforhodamine B assay; settings: SF-295, 48 h
Outline: (§3)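 NCI 60-cell-line panel. Cells were grown in medium with 5% fetal calf serum and 2 mM L-glutamine, then preincubated 24 h in plates. Compounds were added from DMSO at five 10-fold concentrations from 100 to 0.01 µM and left on cells continuously for 48 h. Cell growth was read by sulforhodamine B protein stain. GI50 is the concentration that halves net protein increase relative to control cells.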

[8] = tested on: KM12; assay: Growth inhibition of human KM12 cells after 48 hrs by sulforhodamine B assay; settings: KM12, 48 h
Outline: (§4)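 NCI 60-cell-line panel grown in RPMI-type medium with 5% fetal calf serum and 2 mM L-glutamine. Cells preincubated 24 h, then exposed continuously for 48 h to compound in DMSO at 10^-4 to 10^-8 M (five 10-fold levels). Growth read by SRB protein stain. GI50 is the concentration giving a 50% reduction in net protein increase relative to control cells.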

[9] = tested on: KM12; assay: Growth inhibition of human KM12 cells assessed as cell growth at 10 uM after 48 hrs by sulforhodamine B assay; settings: KM12, 48 h, read-out: Activity
[10] = tested on: HL-60(TB); assay: Growth inhibition of human HL-60(TB) cells after 48 hrs by sulforhodamine B assay; settings: HL-60, 48 h
Outline: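 Part of the NCI 60-cell-line panel. Cells were grown in 1640 medium with 5% fetal calf serum and 2 mM L-glutamine, then preincubated 24 h before compound was added. Compounds in DMSO were tested at five concentrations (100, 10, 1, 0.1, 0.01 µM) with 48 h continuous exposure. Read-out was SRB protein staining; GI50 is the concentration halving the net protein increase versus control.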

[11] = tested on: IGROV-1; assay: Growth inhibition of human IGROV1 cells assessed as cell growth at 10 uM after 48 hrs by sulforhodamine B assay; settings: IGROV-1, 48 h, read-out: Activity
[12] = Growth inhibition of human HCC2998 cells after 48 hrs by sulforhodamine B assay; settings: HCC 2998, 48 h; outline: as §4
[13] = tested on: PC-3; assay: Growth inhibition of human PC3 cells after 48 hrs by sulforhodamine B assay; settings: PC-3, 48 h; outline: as §3
[14] = tested on: SNB-19; assay: Growth inhibition of human SNB19 cells assessed as cell growth at 10 uM after 48 hrs by sulforhodamine B assay; settings: SNB-19, 48 h, read-out: Activity
[15] = tested on: SNB-19; assay: Growth inhibition of human SNB19 cells after 48 hrs by sulforhodamine B assay; settings: SNB-19, 48 h; outline: as §3
[16] = tested on: ACHN; assay: Growth inhibition of human ACHN cells assessed as cell growth at 10 uM after 48 hrs by sulforhodamine B assay; settings: read-out: Activity
[17] = tested on: OVCAR-3; assay: Growth inhibition of human OVCAR3 cells after 48 hrs by sulforhodamine B assay; settings: OVCAR-3, 48 h; outline: as §3
[18] = tested on: 786-0; assay: Growth inhibition of human 786-0 cells after 48 hrs by sulforhodamine B assay; settings: 786-0, 48 h; outline: as §4
[19] = tested on: UO-31; assay: Growth inhibition of human UO31 cells after 48 hrs by sulforhodamine B assay; settings: UO-31, 48 h; outline: as §2
[20] = tested on: DU-145; assay: Growth inhibition of human DU145 cells after 48 hrs by sulforhodamine B assay; settings: DU-145, 48 h; outline: as §4
[21] = tested on: T47D; assay: Growth inhibition of human T47D cells after 48 hrs by sulforhodamine B assay; outline: as §2
[22] = tested on: NCI-H226; assay: Growth inhibition of human NCI-H226 cells after 48 hrs by sulforhodamine B assay; settings: NCI-H226, 48 h; outline: as §3
[23] = Growth inhibition of human Hs 578T cells after 48 hrs by sulforhodamine B assay; outline: as §4
[24] = tested on: COLO 205; assay: Growth inhibition of human COLO205 cells assessed as cell growth at 10 uM after 48 hrs by sulforhodamine B assay; settings: COLO 205, 48 h, read-out: Activity
[25] = Growth inhibition of human EKVX cells after 48 hrs by sulforhodamine B assay; outline: as §4
[26] = tested on: SR; assay: Growth inhibition of human SR cells after 48 hrs by sulforhodamine B assay; outline: as §3
[27] = tested on: SK-OV-3; assay: Growth inhibition of human SKOV3 cells assessed as cell growth at 10 uM after 48 hrs by sulforhodamine B assay; settings: SK-OV-3, 48 h, read-out: Activity
[28] = read-out: LC50 (the source's name)

With CCc1ccc(C2=NN(c3ccc(S(C)(=O)=O)cc3)C(=O)CC2)cc1 as the compound, how does the growth at 10 µM [1] read?
The growth at 10 µM was 35%.

What about the growth at 10 µM [2] of the same compound?
The growth at 10 µM was 71.1%.

What about the inhibition in vivo at 50 µmol/kg [3] of the same compound?
The inhibition in vivo at 50 µmol/kg was 46.7%.

And the growth at 10 µM [4]?
The growth at 10 µM was 4.42%.

And the growth at 10 µM [5]?
Its growth at 10 µM is 68.6%.

And the GI50 [6]?
The GI50 was 43.1 µM.

And the TGI [6]?
Its TGI is over 100 µM.

And the CC50 [6, 28]?
Its CC50 is over 100 µM.

What about the GI50 [7] of the same compound?
The GI50 was 0.93 µM.

And the LC50 (concentration killing 50% of cells present at start) [7]?
The LC50 (concentration killing 50% of cells present at start) was over 100 µM.

What about the TGI [7] of the same compound?
Its TGI is 8.73 µM.

And the GI50 [8]?
The GI50 was 0.93 µM.

What about the LC50 [8] of the same compound?
The LC50 was over 100 µM.

What about the TGI [8] of the same compound?
The TGI was over 100 µM.

What about the growth at 10 µM [9] of the same compound?
Its growth at 10 µM is 17.3%.

What about the GI50 [10] of the same compound?
Its GI50 is 1.2 µM.

And the TGI [10]?
Its TGI is 6.35 µM.

What about the CC50 [10, 28] of the same compound?
Its CC50 is over 100 µM.

What about the growth at 10 µM [11] of the same compound?
Its growth at 10 µM is 37.4%.

And the GI50 [12]?
The GI50 was 5.27 µM.

And the TGI [12]?
Its TGI is 53.4 µM.

What about the CC50 [12, 28] of the same compound?
The CC50 was over 100 µM.

What about the GI50 [13] of the same compound?
Its GI50 is 2.76 µM.

And the LC50 [13]?
Its LC50 is over 100 µM.

And the TGI [13]?
Its TGI is over 100 µM.

What about the growth at 10 µM [14] of the same compound?
The growth at 10 µM was 51.5%.

What about the GI50 [15] of the same compound?
The GI50 was 0.13 µM.

And the TGI [15]?
The TGI was over 100 µM.

What about the CC50 [15, 28] of the same compound?
The CC50 was over 100 µM.

What about the growth at 10 µM [16] of the same compound?
Its growth at 10 µM is 46%.

And the GI50 [17]?
The GI50 was 0.93 µM.

What about the LC50 (lethal concentration, 50% net cell kill) [17] of the same compound?
The LC50 (lethal concentration, 50% net cell kill) was over 100 µM.

What about the GI50 [18] of the same compound?
The GI50 was 5.13 µM.

And the LC50 [18]?
Its LC50 is over 100 µM.

And the TGI [18]?
Its TGI is 80.3 µM.

And the GI50 [19]?
Its GI50 is 5.23 µM.

What about the LC50 (concentration killing 50% of cells) [19] of the same compound?
The LC50 (concentration killing 50% of cells) was over 100 µM.

And the TGI [19]?
Its TGI is over 100 µM.

What about the GI50 [20] of the same compound?
The GI50 was 5.66 µM.

And the TGI [20]?
Its TGI is over 100 µM.

And the CC50 [20, 28]?
The CC50 was over 100 µM.

And the GI50 [21]?
Its GI50 is 4.4 µM.

And the LC50 [21]?
Its LC50 is over 100 µM.

And the TGI [21]?
The TGI was 93.3 µM.

And the GI50 [22]?
The GI50 was 0.2 µM.

What about the TGI [22] of the same compound?
The TGI was over 100 µM.

And the CC50 [22, 28]?
The CC50 was over 100 µM.

What about the GI50 [23] of the same compound?
Its GI50 is 0.83 µM.

And the LC50 (concentration giving 50% net cell kill) [23]?
Its LC50 (concentration giving 50% net cell kill) is over 100 µM.

What about the TGI [23] of the same compound?
The TGI was 6.89 µM.

What about the growth at 10 µM [24] of the same compound?
Its growth at 10 µM is 22.5%.

And the GI50 [25]?
Its GI50 is 4.19 µM.

And the TGI [25]?
The TGI was 96.7 µM.

And the CC50 [25, 28]?
The CC50 was over 100 µM.

And the GI50 [26]?
Its GI50 is 5.65 µM.

What about the LC50 [26] of the same compound?
The LC50 was over 100 µM.

And the TGI [26]?
The TGI was 40.3 µM.

And the growth at 10 µM [27]?
The growth at 10 µM was 28.7%.
